Assay results taken from ChEMBL document CHEMBL5030505, “Assessment of NR4A Ligands That Directly Bind and Modulate the Orphan Nuclear Receptor Nurr1” (J Med Chem, 2020).
Calls of active or inactive are those of the source. The rule behind the calls is not given here.

Key:
Type in all cases: cell-based
SK-N-BE(2) = assay: Cytotoxicity against human SKNBE2 cells assessed as reduction in cell viability at 0.244 to 15.63 uM incubated for 18 hrs by Cell titer-glo assay; conditions: dose 0.244-15.63 µM
Summary of the method: (§1)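 Cells seeded at 1.5 million per 10-cm dish. Next day they were replated at 10,000 cells/well and rested 4 h. Ligand or vehicle (water, ethanol or DMSO, by ligand) was added in dose-response format in quadruplicate. After 18 h, viability was read by CellTiter-Glo luminescence. Data are mean ± s.e.m., generally representative of 2 independent experiments. One-way ANOVA versus vehicle.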

HEK-293T = assay: Cytotoxicity against human HEK293T cells assessed as reduction in cell viability at 0.244 to 15.63 microM incubated for 18 hrs by Cell titer-glo assay; conditions: dose 0.244-15.63 µM; summary of the method: as §1
PC-12 [1] = assay: Cytotoxicity against rat PC-12 cells assessed as reduction in cell viability at 0.244 to 15.63 microM incubated for 18 hrs by Cell titer-glo assay; conditions: pc-12, 18 h, dose 0.244-15.63 µM; summary of the method: as §1
SKNBE2 = assay: Modulation of Gal4-fused VP16 expressed in SKNBE(2) cells co-transfected with UAS repoter gene assessed as decrease in luciferase activity at 0.244 to 15.63 uM incubated for 18 hrs by luciferase reporter gene assay; conditions: Human alphaherpesvirus 2, filed as modulator, dose 0.244-15.63 µM
Summary of the method: (§2)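 Cells in 10-cm dishes were transfected with Gal4-VP16 expression plasmid (2 μg) plus 5xUAS-luciferase reporter (2 μg) for 18 h. They were replated at 10,000 cells/well for 4 h, then given ligand or vehicle (water, ethanol or DMSO) in quadruplicate for 18 h. Luciferase was read with Britelite Plus. Fold change is versus vehicle-treated cells, with one-way ANOVA versus vehicle.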

PC-12 [2] = assay: Modulation of Gal4-fused VP16 expressed in PC12 cells co-transfected with UAS repoter gene assessed as decrease in luciferase activity at 0.244 to 15.63 uM incubated for 18 hrs by luciferase reporter gene assay; conditions: Human alphaherpesvirus 2, filed as modulator, dose 0.244-15.63 µM; summary of the method: as §2
HEK293T = assay: Modulation of Gal4-fused VP16 expressed in HEK293T cells co-transfected with UAS repoter gene assessed as decrease in luciferase activity at 0.244 to 15.63 uM incubated for 18 hrs by luciferase reporter gene assay; conditions: Human alphaherpesvirus 2, filed as modulator, dose 0.244-15.63 µM; summary of the method: as §2
[3] = target: Nuclear receptor subfamily 4 group A member 2 (Homo sapiens) (UniProt P43354); assay: Modulation of full length human Nurr1 expressed in PC12 cells co-transfected with luciferase reporter plasmid harboring NurRE response element assessed as decrease in luciferase activity at 0.244 to 15.63 uM incubated for 18 by luciferase reporter gene assay; conditions: PC-12, filed as modulator, dose 0.244-15.63 µM, time 18.0 hrs
Sequence of Nuclear receptor subfamily 4 group A member 2 (Homo sapiens) (P43354 whole entry): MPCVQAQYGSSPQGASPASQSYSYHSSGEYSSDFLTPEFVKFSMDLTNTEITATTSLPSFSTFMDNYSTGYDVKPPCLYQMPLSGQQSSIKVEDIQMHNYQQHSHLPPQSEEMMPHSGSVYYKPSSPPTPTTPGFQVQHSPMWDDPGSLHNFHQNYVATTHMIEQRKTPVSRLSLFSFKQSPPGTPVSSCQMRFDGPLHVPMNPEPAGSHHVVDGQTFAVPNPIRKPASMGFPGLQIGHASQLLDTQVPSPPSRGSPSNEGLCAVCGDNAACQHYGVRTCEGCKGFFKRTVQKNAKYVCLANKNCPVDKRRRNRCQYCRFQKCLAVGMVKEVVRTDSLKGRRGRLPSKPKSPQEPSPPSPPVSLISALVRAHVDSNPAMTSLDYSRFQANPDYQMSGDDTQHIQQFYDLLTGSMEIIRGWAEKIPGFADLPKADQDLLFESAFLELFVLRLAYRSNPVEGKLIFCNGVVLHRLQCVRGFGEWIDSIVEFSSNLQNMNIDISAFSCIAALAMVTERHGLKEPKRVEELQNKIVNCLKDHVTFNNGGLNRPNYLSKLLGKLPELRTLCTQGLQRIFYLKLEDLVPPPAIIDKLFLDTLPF
Summary of the method: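 Here PC12 cells (FK-12 medium, 15% horse serum, 2.5% FBS, 37°C, 5% CO2) received full-length Nurr1 (2 μg) without RXRα, plus 3xNBRE- or 3xNurRE-luciferase reporter (6 μg), for 18 h. Cells were replated at 10,000/well for 4 h, then treated with ligand or vehicle in quadruplicate for 18 h. Luciferase luminescence was normalized to vehicle-treated cells. Results are mean ± s.e.m. (n=4) from 2 independent experiments, with one-way ANOVA against vehicle.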

[4] = target: Nuclear receptor subfamily 4 group A member 2 (Homo sapiens) (UniProt P43354); assay: Modulation of full length human Nurr1 expressed in SKNBE(2) cells co-transfected with RXRalpha and luciferase reporter plasmid harboring NurRE response element assessed as decrease in luciferase activity at 0.244 to 15.63 uM incubated for 18 by luciferase reporter gene assay; conditions: SKNBE2, filed as modulator, dose 0.244-15.63 µM, time 18.0 hrs
Summary of the method: (§3)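 SK-N-BE(2)-C cells were kept in 1:1 EMEM/F12 with 10% FBS at 37°C and 5% CO2. They were cotransfected with full-length Nurr1 (1 μg), full-length RXRα (1 μg) and 3xNBRE- or 3xNurRE-luc reporter (6 μg) for 18 h, replated at 10,000 cells/well for 4 h, and then treated with ligand or vehicle in quadruplicate for 18 h. The readout was luciferase luminescence as fold over vehicle, reported as mean ± s.e.m. (n=4) from 2 independent experiments, one-way ANOVA.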

[5] = target: Nuclear receptor subfamily 4 group A member 2 (Homo sapiens) (UniProt P43354); assay: Modulation of full length human Nurr1 expressed in SKNBE(2) cells co-transfected with RXRalpha and luciferase reporter plasmid harboring NBRE response element assessed as decrease in luciferase activity at 0.244 to 15.63 uM incubated for 18 by luciferase reporter gene assay; conditions: SKNBE2, filed as modulator, dose 0.244-15.63 µM, time 18.0 hrs; summary of the method: as §3
[6] = target: Nuclear receptor subfamily 4 group A member 2 (Homo sapiens) (UniProt P43354); assay: Modulation of full length human Nurr1 expressed in SKNBE(2) cells co-transfected with luciferase reporter plasmid harboring NurRE response element assessed as decrease in luciferase activity at 0.244 to 15.63 uM incubated for 18 by luciferase reporter gene assay; conditions: SKNBE2, filed as modulator, dose 0.244-15.63 µM, time 18.0 hrs
[7] = target: Nuclear receptor subfamily 4 group A member 2 (Homo sapiens) (UniProt P43354); assay: Modulation of full length human Nurr1 expressed in SKNBE(2) cells co-transfected with luciferase reporter plasmid harboring NBRE response element assessed as decrease in luciferase activity at 0.244 to 15.63 uM incubated for 18 by luciferase reporter gene assay; conditions: SKNBE2, filed as modulator, dose 0.244-15.63 µM, time 18.0 hrs
Summary of the method: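 Transfection of SK-N-BE(2)-C cells (1:1 EMEM/F12, 10% FBS, 37°C, 5% CO2) used full-length Nurr1 alone (2 μg, no RXRα) with 3xNBRE- or 3xNurRE-luciferase reporter (6 μg) for 18 h. Cells were replated at 10,000/well for 4 h, then exposed to ligand or vehicle in quadruplicate for 18 h. Luminescence was expressed as fold over vehicle, as mean ± s.e.m. (n=4) from 2 independent experiments, one-way ANOVA against vehicle.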

[8] = target: Nuclear receptor subfamily 4 group A member 2 (Homo sapiens) (UniProt P43354); assay: Modulation of full length human Nurr1 expressed in HEK293T cells co-transfected with RXRalpha and luciferase reporter plasmid harboring NurRE response element assessed as decrease in luciferase activity at 0.244 to 15.63 uM incubated for 18 by luciferase reporter gene assay; conditions: filed as modulator, dose 0.244-15.63 µM, time 18.0 hrs
Summary of the method: (§4)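 Full-length Nurr1 plasmid, alone (2 μg) or 1 μg plus full-length RXRα (1 μg), cotransfected with 3xNBRE- or 3xNurRE-luciferase reporter (6 μg) using Lipofectamine 2000, 18 h. Cells replated at 10,000/well for 4 h. Four ligand concentrations, or vehicle (water, ethanol or DMSO), added in quadruplicate for 18 h. Luciferase read. Fold change vs vehicle, mean ± s.e.m., one-way ANOVA vs vehicle.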

[9] = target: Nuclear receptor subfamily 4 group A member 2 (Homo sapiens) (UniProt P43354); assay: Modulation of full length human Nurr1 expressed in HEK293T cells co-transfected with RXRalpha and luciferase reporter plasmid harboring NBRE response element assessed as decrease in luciferase activity at 0.244 to 15.63 uM incubated for 18 by luciferase reporter gene assay; conditions: filed as modulator, dose 0.244-15.63 µM, time 18.0 hrs; summary of the method: as §4
[10] = target: Nuclear receptor subfamily 4 group A member 2 (Homo sapiens) (UniProt P43354); assay: Modulation of full length human Nurr1 expressed in HEK293T cells co-transfected with luciferase reporter plasmid harboring NurRE response element assessed as decrease in luciferase activity at 0.244 to 15.63 uM incubated for 18 by luciferase reporter gene assay; conditions: filed as modulator, dose 0.244-15.63 µM, time 18.0 hrs; summary of the method: as §4
[11] = target: Nuclear receptor subfamily 4 group A member 2 (Homo sapiens) (UniProt P43354); assay: Modulation of full length human Nurr1 expressed in HEK293T cells co-transfected with luciferase reporter plasmid harboring NBRE response element assessed as decrease in luciferase activity at 0.244 to 15.63 uM incubated for 18 by luciferase reporter gene assay; conditions: filed as modulator, dose 0.244-15.63 µM, time 18.0 hrs; summary of the method: as §4

Activity [3]: Active | Activity [4]: Active | Activity [5]: Active | Activity [6]: Active | Activity [7]: Active | Activity [8]: Active | Activity [9]: Active | Activity [10]: Active | Activity [11]: Active
SMILES: C=C1C(=O)O[C@@H]2C[C@@]3(C)CCCC(=C)[C@@H]3C[C@H]12 [ISOALANTOLACTONE]
Activity (SK-N-BE(2)): Toxic | Activity (HEK-293T): Toxic | Activity (PC-12 [1]): Toxic | Activity (SKNBE2): Active | Activity (PC-12 [2]): Active | Activity (HEK293T): Active
